In ChEMBL document CHEMBL5042498, “Development of 3-(4-Chlorophenyl)-1-(phenethyl)urea Analogues as Allosteric Modulators of the Cannabinoid Type-1 Receptor: RTICBM-189 is Brain Penetrant and Attenuates Reinstatement of Cocaine-Seeking Behavior” (J Med Chem, 2022):

Key:
[1] = target: T1, Cannabinoid receptor 1 (Homo sapiens, UniProt P21554); test: Allosteric antagonist activity at human CB1 receptor expressed in CHO-RD-HGA16 cells overexpressing Galpha16 assessed as inhibition of CP55940-stimulated calcium mobilization incubated for 15 mins FLIPR assay; format: functional, cell-based
[2] = target: Cannabinoid receptor 2 (Homo sapiens) (UniProt P34972); test: Agonist activity at human CB2 receptor CP55940-stimulated calcium mobilization at 10 uM incubated for 15 mins FLIPR assay relative to control; format: functional
Method in brief: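 CB2 agonist screen in CHO-RD-HGA16 cells stably expressing human CB2, loaded with Calcium 5 dye for 45 min at 37 °C. Cells were pretreated 15 min with vehicle, then the test compound was added at a single concentration. Fluorescence was read on FLIPR every 1 s for 90 s (485/525 nm). Response is expressed as % of CP55,940 Emax.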

[3] = target: Cannabinoid receptor 2 (Homo sapiens) (UniProt P34972); test: Antagonist activity at human CB2 receptor CP55940-stimulated calcium mobilization incubated for 15 mins FLIPR assay; format: functional; parameters: concentration or dose not given beside the values
Method in brief: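 CB2 antagonist screen in human CB2 CHO-RD-HGA16 cells loaded with Calcium 5 dye. Cells were pretreated 15 min at 37 °C with the test compound at a single concentration (10 μM), then challenged with CP55,940 at its EC80 during the FLIPR read (90 s, 485/525 nm). Response is expressed as % inhibition of the CP55,940 EC80 signal.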

[4] = target: T1, Cannabinoid receptor 1; test: Agonist activity at human CB1 receptor CP55940-stimulated calcium mobilization at 10 uM incubated for 15 mins FLIPR assay relative to control; format: functional
[5] = target: T1, Cannabinoid receptor 1; test: Allosteric antagonist activity against human CB1 receptor expressed in HEK293 cells membrane measured after 60 mins by [35S]GTPgammaS binding assay; format: functional, cell membranes
Method in brief: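 Membranes from HEK293 cells expressing hCB1 are used in assay buffer (50 mM Tris, 3 mM MgCl2, 0.2 mM EGTA, 100 mM NaCl, 1 mg/ml BSA, pH 7.4). They are preincubated 10 min, then incubated 60 min at 30 °C with 30 μM GDP, 0.1 nM [35S]GTPγS, 100 nM CP55,940 and serially diluted compound (0.1% DMSO final). Nonspecific binding is set with 30 μM unlabeled GTPγS. Reactions are filtered. Data are normalized to CP55,940 alone and fitted by 3-parameter regression; mean of ≥3 experiments in duplicate.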

[6] = target: T1, Cannabinoid receptor 1; test: Antagonist activity at N-terminal tagged human CB1 receptor transfected with HEK293 cells assessed as forskolin-stimulated cAMP level in presence of CP55940 by BRET assay; format: functional, cell-based
Method in brief: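 HEK293 cells stably expressing hCB1 (3HA-tagged at Otago, untagged at RTI) are transiently transfected with the CAMYEL BRET cAMP sensor. Cells are serum-starved 30 min and given 5 μM coelenterazine H final. Compound dilutions are added together with 5 μM forskolin and 1 μM CP55,940. BRET (460/535) is read for about 20 min at 37 °C.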

T1 sequence (P21554 whole entry): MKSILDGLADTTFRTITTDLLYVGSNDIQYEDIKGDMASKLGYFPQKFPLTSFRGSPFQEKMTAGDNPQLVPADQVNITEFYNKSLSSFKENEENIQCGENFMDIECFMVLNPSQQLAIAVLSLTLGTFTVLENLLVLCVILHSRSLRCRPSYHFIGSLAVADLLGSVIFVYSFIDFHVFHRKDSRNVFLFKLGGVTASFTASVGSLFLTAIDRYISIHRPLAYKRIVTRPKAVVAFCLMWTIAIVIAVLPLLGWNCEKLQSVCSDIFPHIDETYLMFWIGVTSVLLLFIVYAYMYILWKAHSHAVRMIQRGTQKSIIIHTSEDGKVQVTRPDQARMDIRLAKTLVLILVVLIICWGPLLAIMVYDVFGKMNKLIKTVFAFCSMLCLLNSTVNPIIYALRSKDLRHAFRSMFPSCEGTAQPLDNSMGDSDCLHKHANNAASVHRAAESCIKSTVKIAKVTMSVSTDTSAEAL
Sequence of Cannabinoid receptor 2 (Homo sapiens) (P34972 whole entry): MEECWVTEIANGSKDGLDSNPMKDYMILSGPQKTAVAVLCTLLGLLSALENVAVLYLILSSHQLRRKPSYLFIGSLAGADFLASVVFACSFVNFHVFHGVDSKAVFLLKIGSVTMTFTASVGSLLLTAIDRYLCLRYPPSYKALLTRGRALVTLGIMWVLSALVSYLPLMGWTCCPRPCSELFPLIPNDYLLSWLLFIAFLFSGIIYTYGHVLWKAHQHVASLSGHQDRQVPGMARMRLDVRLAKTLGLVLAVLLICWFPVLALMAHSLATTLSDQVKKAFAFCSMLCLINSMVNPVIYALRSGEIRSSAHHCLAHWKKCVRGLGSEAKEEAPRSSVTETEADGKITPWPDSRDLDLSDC

SMILES | IC50 [1] [nM] | Emax [2] [%] | Activity [3] [%] | Emax [4] [%] | IC50 [5] [nM] | IC50 [6] [nM]
O=C(NCCc1ccc(N2CCCCC2)cc1)Nc1ccc(Cl)cc1 | 912 | < 20 | < 35 |  |  | 
O=C(NCCc1c(F)cccc1Cl)Nc1ccc(Cl)cc1 | 398 | < 20 | < 35 | < 30 |  | 
O=C(NCCc1cc(Cl)cc(Cl)c1)Nc1ccc(Cl)cc1 | 24 | < 20 | < 35 |  | 1740 | 4370
O=C(NCCc1ccccc1)Nc1ccc(Cl)cc1 | 186 | < 20 | < 35 |  | 6760 | 3470
COc1cc(CCNC(=O)Nc2ccc(Cl)cc2)cc(OC)c1 | 1070 | < 20 | < 35 | < 30 |  | 
COc1ccccc1CCNC(=O)Nc1ccc(Cl)cc1 | 1580 | < 20 | < 35 | < 30 |  | 
O=C(NCCc1ccccc1F)Nc1ccc(Cl)cc1 | 170 | < 20 | < 35 | < 30 |  | 
COc1cc(CCNC(=O)Nc2ccc(Cl)cc2)ccc1O | > 10000 | < 20 | < 35 | < 30 |  | 
O=C(NCCc1c(F)cc(F)cc1F)Nc1ccc(Cl)cc1 | 79.4 | < 20 | < 35 | < 30 |  | 
O=C(NCCc1ccc(Br)cc1)Nc1ccc(Cl)cc1 | 148 | < 20 | < 35 | < 30 |  | 
O=C(NCCc1ccccc1Cl)Nc1ccc(Cl)cc1 | 229 | < 20 | < 35 | < 30 |  | 
N#Cc1ccc(CCNC(=O)Nc2ccc(Cl)cc2)cc1 | 437 | < 20 | < 35 | < 30 |  | 
O=C(NCCc1ccc(Cl)cc1)Nc1ccc(Cl)cc1 | 162 | < 20 | < 35 | < 30 |  | 
O=C(NCCc1ccc(-c2ccccc2)cc1)Nc1ccc(Cl)cc1 | 871 | < 20 | < 35 | < 30 |  | 
O=C(NCCc1ccc(Cl)cc1Cl)Nc1ccc(Cl)cc1 | 166 | < 20 | < 35 | < 30 |  | 
O=C(NCCc1c(F)c(F)c(F)c(F)c1F)Nc1ccc(Cl)cc1 | 32.4 | < 20 | < 35 | < 30 |  | 
O=C(NCCc1cccc(OC(F)(F)F)c1)Nc1ccc(Cl)cc1 | 93.3 | < 20 | < 35 |  | 7940 | 10700
O=C(NCCc1ccc(C(F)(F)F)cc1)Nc1ccc(Cl)cc1 | 178 | < 20 | < 35 | < 30 |  | 
N#Cc1cccc(CCNC(=O)Nc2ccc(Cl)cc2)c1 | 145 | < 20 | < 35 |  | 832 | 871
Cc1ccc(CCNC(=O)Nc2ccc(Cl)cc2)cc1C | 47.9 | < 20 | < 35 |  | 2570 | 1150
CN(C)c1cccc(CCNC(=O)Nc2ccc(Cl)cc2)c1 | 1620 | < 20 | < 35 | < 30 |  | 
CS(=O)(=O)c1ccc(CCNC(=O)Nc2ccc(Cl)cc2)cc1 | > 10000 | < 20 | < 35 | < 30 |  | 
O=C(NCCc1cccc(Br)c1)Nc1ccc(Cl)cc1 | 32.4 | < 20 | < 35 |  | 3470 | 724
CN(C)c1ccc(CCNC(=O)Nc2ccc(Cl)cc2)cc1 | 257 | < 20 | < 35 | < 30 |  | 
O=C(NCCc1ccc(O)cc1)Nc1ccc(Cl)cc1 | > 10000 | < 20 | < 35 | < 30 |  | 
